Data from paper PMC6682128 (ACS Omega, 2019).

Key:
[1] = test system: HCV genotype 1b (strain Con1) replicon; experiment: HCV genotype 1b replicon luciferase assay in Huh5-2 cells; assay type: cell-based, Hepatitis C virus; conditions: EC50 comparison
Cytotoxicity assay = assay type: cell-based; conditions: human
Procedure, shortened: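 Replicon cells (Huh5-2, Huh7.5-3a or Huh7.5-4a) were seeded at 10^4 per well and grown 24 h in complete DMEM. They were then exposed for three days to serial dilutions of test compound or DMSO solvent. Lysates were assayed for ATP by chemiluminescence, normalised to Bradford total protein. CC50 was obtained by nonlinear regression against log concentration.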

CCOC(=O)N[C@H](C(=O)N1CCC[C@H]1C(=O)Nc1ccc(C#CC#Cc2ccc(NC(=O)[C@@H]3CCCN3C(=O)[C@@H](NC(=O)OCC)C(C)C)cc2)cc1)C(C)C [1b, Diethyl((2S,2′S)-((2S,2′S)-(((buta-1,3-diyne-1,4-diylbis(4,1-phenylene))bis(azanediyl))bis(carbonyl))bis(pyrrolidine-2,1-diyl))bis(3-methyl-1-oxobutane-1,2-diyl))dicarbamate]
fold more active than compound 1n [1]: 3 fold | CC50 at 3 days (Cytotoxicity assay): 2.58 µM

CC(C)[C@H](NC(=O)OCc1ccccc1)C(=O)N1CCC[C@H]1C(=O)Nc1ccc(C#CC#Cc2ccc(NC(=O)[C@@H]3CCCN3C(=O)[C@@H](NC(=O)OCc3ccccc3)C(C)C)cc2)cc1 [1e, Dibenzyl((2S,2′S)-((2S,2′S)-(((buta-1,3-diyne-1,4-diylbis(4,1-phenylene))bis(azanediyl))bis(carbonyl))bis(pyrrolidine-2,1-diyl))bis(3-methyl-1-oxobutane-1,2-diyl))dicarbamate]
fold less active than compound 1b [1]: 28 fold | CC50 at 3 days (Cytotoxicity assay): > 20 µM

CCCCOC(=O)N[C@H](C(=O)N1CCC[C@H]1C(=O)Nc1cccc(C#CC#Cc2cccc(NC(=O)[C@@H]3CCCN3C(=O)[C@@H](NC(=O)OCCCC)C(C)C)c2)c1)C(C)C [2c, Dibutyl((2S,2′S)-((2S,2′S)-(((buta-1,3-diyne-1,4-diylbis(3,1-phenylene))bis(azanediyl))bis(carbonyl))bis(pyrrolidine-2,1-diyl))bis(3-methyl-1-oxobutane-1,2-diyl))dicarbamate]
CC50 at 3 days (Cytotoxicity assay): > 10 µM

CC(C)COC(=O)N[C@H](C(=O)N1CCC[C@H]1C(=O)Nc1cccc(C#CC#Cc2cccc(NC(=O)[C@@H]3CCCN3C(=O)[C@@H](NC(=O)OCC(C)C)C(C)C)c2)c1)C(C)C [2d, Diisobutyl((2S,2′S)-((2S,2′S)-(((buta-1,3-diyne-1,4-diylbis(3,1-phenylene))bis(azanediyl))bis(carbonyl))bis(pyrrolidine-2,1-diyl))bis(3-methyl-1-oxobutane-1,2-diyl))dicarbamate]
CC50 at 3 days (Cytotoxicity assay): > 20 µM

CC(C)[C@H](NC(=O)OCc1ccccc1)C(=O)N1CCC[C@H]1C(=O)Nc1cccc(C#CC#Cc2cccc(NC(=O)[C@@H]3CCCN3C(=O)[C@@H](NC(=O)OCc3ccccc3)C(C)C)c2)c1 [2e, Dibenzyl((2S,2′S)-((2S,2′S)-(((buta-1,3-diyne-1,4-diylbis(3,1-phenylene))bis(azanediyl))bis(carbonyl))bis(pyrrolidine-2,1-diyl))bis(3-methyl-1-oxobutane-1,2-diyl))dicarbamate]
fold less active than 2b [1]: 22 fold | CC50 at 3 days (Cytotoxicity assay): > 10 µM

CCCCOC(=O)N[C@@H](CC(C)C)C(=O)N1CCC[C@H]1C(=O)Nc1cccc(C#CC#Cc2cccc(NC(=O)[C@@H]3CCCN3C(=O)[C@H](CC(C)C)NC(=O)OCCCC)c2)c1 [2g, Dibutyl((2S,2′S)-((2S,2′S)-(((buta-1,3-diyne-1,4-diylbis(3,1-phenylene))bis(azanediyl))bis(carbonyl))bis(pyrrolidine-2,1-diyl))bis(4-methyl-1-oxopentane-1,2-diyl))dicarbamate]
CC50 at 3 days (Cytotoxicity assay): > 10 µM

CCOC(=O)N[C@H](C(=O)N1CCC[C@H]1C(=O)Nc1cccc(C#CC#Cc2cccc(NC(=O)[C@@H]3CCCN3C(=O)[C@@H](NC(=O)OCC)[C@@H](C)CC)c2)c1)[C@H](C)CC [2h, Ethyl((2S,3S)-1-((S)-2-((3-((3-((S)-1-((ethoxycarbonyl)-L-alloisoleucyl)pyrrolidine-2-carboxamido)phenyl)buta-1,3-diyn-1-yl)phenyl)carbamoyl)pyrrolidin-1-yl)-3-methyl-1-oxopentan-2-yl)carbamate]
CC50 at 3 days (Cytotoxicity assay): > 200 µM

CCCCOC(=O)N[C@H](C(=O)N1CCC[C@H]1C(=O)Nc1cccc(C#CC#Cc2cccc(NC(=O)[C@@H]3CCCN3C(=O)[C@@H](NC(=O)OCCCC)[C@@H](C)CC)c2)c1)[C@H](C)CC [2i, Butyl((2S,3S)-1-((S)-2-((3-((3-((S)-1-((butoxycarbonyl)-L-alloisoleucyl)pyrrolidine-2-carboxamido)phenyl)buta-1,3-diyn-1-yl)phenyl)carbamoyl)pyrrolidin-1-yl)-3-methyl-1-oxopentan-2-yl)carbamate]
CC50 at 3 days (Cytotoxicity assay): > 10 µM

CCOC(=O)N[C@H](C(=O)N1CCC[C@@H]1C(=O)Nc1cccc(C#CC#Cc2cccc(NC(=O)[C@H]3CCCN3C(=O)[C@@H](NC(=O)OCC)C(C)C)c2)c1)C(C)C [2j, Diethyl((2S,2′S)-((2R,2′R)-(((buta-1,3-diyne-1,4-diylbis(3,1-phenylene))bis(azanediyl))bis(carbonyl))bis(pyrrolidine-2,1-diyl))bis(3-methyl-1-oxobutane-1,2-diyl))dicarbamate]
CC50 at 3 days (Cytotoxicity assay): > 10 µM

CCOC(=O)N[C@@H](C(=O)N1CCC[C@@H]1C(=O)Nc1cccc(C#CC#Cc2cccc(NC(=O)[C@H]3CCCN3C(=O)[C@H](NC(=O)OCC)C(C)C)c2)c1)C(C)C [2k, Diethyl((2R,2′R)-((2R,2′R)-(((buta-1,3-diyne-1,4-diylbis(3,1-phenylene))bis(azanediyl))bis(carbonyl))bis(pyrrolidine-2,1-diyl))bis(3-methyl-1-oxobutane-1,2-diyl))dicarbamate]
CC50 at 3 days (Cytotoxicity assay): > 10 µM

CCOC(=O)N[C@@H](CC(C)C)C(=O)N1CCC[C@@H]1C(=O)Nc1cccc(C#CC#Cc2cccc(NC(=O)[C@H]3CCCN3C(=O)[C@H](CC(C)C)NC(=O)OCC)c2)c1 [2l, Diethyl((2S,2′S)-((2R,2′R)-(((buta-1,3-diyne-1,4-diylbis(3,1-phenylene))bis(azanediyl))bis(carbonyl))bis(pyrrolidine-2,1-diyl))bis(4-methyl-1-oxopentane-1,2-diyl))dicarbamate]
CC50 at 3 days (Cytotoxicity assay): > 10 µM

CCOC(=O)N[C@H](CC(C)C)C(=O)N1CCC[C@@H]1C(=O)Nc1cccc(C#CC#Cc2cccc(NC(=O)[C@H]3CCCN3C(=O)[C@@H](CC(C)C)NC(=O)OCC)c2)c1 [2m, Diethyl((2R,2′R)-((2R,2′R)-(((buta-1,3-diyne-1,4-diylbis(3,1-phenylene))bis(azanediyl))bis(carbonyl))bis(pyrrolidine-2,1-diyl))bis(4-methyl-1-oxopentane-1,2-diyl))dicarbamate]
CC50 at 3 days (Cytotoxicity assay): > 10 µM

CCOC(=O)N[C@@H](C(=O)N1CCC[C@H]1C(=O)Nc1cccc(C#CC#Cc2cccc(NC(=O)[C@@H]3CCCN3C(=O)[C@H](NC(=O)OCC)C(C)C)c2)c1)C(C)C [2n, Diethyl((2R,2′R)-((2S,2′S)-(((buta-1,3-diyne-1,4-diylbis(3,1-phenylene))bis(azanediyl))bis(carbonyl))bis(pyrrolidine-2,1-diyl))bis(3-methyl-1-oxobutane-1,2-diyl))dicarbamate]
fold more active than 2b [1]: about 6 fold | CC50 at 3 days (Cytotoxicity assay): > 20 µM

COC(=O)N[C@@H](CC(C)C)C(=O)N1CCC[C@H]1C(=O)Nc1cccc(C#CC#Cc2cccc(NC(=O)[C@@H]3CCCN3C(=O)[C@H](CC(C)C)NC(=O)OC)c2)c1 [2o, Dimethyl((2S,2′S)-((2S,2′S)-(((buta-1,3-diyne-1,4-diylbis(3,1-phenylene))bis(azanediyl))bis(carbonyl))bis(pyrrolidine-2,1-diyl))bis(4-methyl-1-oxopentane-1,2-diyl))dicarbamate]
CC50 at 3 days (Cytotoxicity assay): > 20 µM
